Source: PubChem (The Scripps Research Institute Molecular Screening Center)
Rows were chosen to be rich in hits. Some 2.5% of all compounds tested hit in one or more screens of this group.
HTRA1 inh = HTRA1 serine protease inhibitors, primary screen, biochemical, fluorescence polarization, HTS. Q92743. recombinant HTRA1, FP-rhodamine activity-based probe. inhibition, % at 5.96 µM. 340,000 compounds, 0.5% hits; in the data active = inhibition above about 36%;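 note: 0% = enzyme with DMSO and 100% = wells lacking enzyme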
TCR CD3 inh = inhibitors of human TCR-CD3 interaction, primary screen, biochemical, fluorescence, TAMRA-labeled TCR probe; 360,000 compounds, 0.37% hits; T-cell receptor (TCR); AID 651800, 2012; inhibition, % at 9.4 µM; in the data active = inhibition above about 19%;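 note: recombinant mutant TCR 2C K166C tagged with TAMRA read by polarization; 0% = receptor in buffer alone and 100% = receptor with positive control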
SIAE primary = human SIAE inhibitors, primary screen, biochemical, fluorescence polarization, FP-Rh probe, 1536-well HTS; Sialate O-acetylesterase (Homo sapiens), Q9HAT2; SIAE FP-Rh probe binding; inhibition, % at 9.66 µM; 370,000 compounds, 0.69% hits;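 active = inhibition above a cutoff: mean of compounds within the control limits plus 3 SD of those, cut at about 17% in these data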;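 note: 0% = plate median of compound wells and 100% = probe without SIAE protein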
PRMT1 FP inh = PRMT1 methyltransferase inhibitors, primary screen, biochemical, fluorescence polarization; Protein arginine N-methyltransferase 1 (Homo sapiens), Q99873; recombinant PRMT1, activity-based probe fluorescence polarization; inhibition, % at 2.79 µM; 370,000 compounds, 1.3% hits; AID 652257, 2013;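 active = inhibition above about 21% made by adding two undisclosed values, limit read from the data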
Target sequence (Q99873 whole entry, looked up): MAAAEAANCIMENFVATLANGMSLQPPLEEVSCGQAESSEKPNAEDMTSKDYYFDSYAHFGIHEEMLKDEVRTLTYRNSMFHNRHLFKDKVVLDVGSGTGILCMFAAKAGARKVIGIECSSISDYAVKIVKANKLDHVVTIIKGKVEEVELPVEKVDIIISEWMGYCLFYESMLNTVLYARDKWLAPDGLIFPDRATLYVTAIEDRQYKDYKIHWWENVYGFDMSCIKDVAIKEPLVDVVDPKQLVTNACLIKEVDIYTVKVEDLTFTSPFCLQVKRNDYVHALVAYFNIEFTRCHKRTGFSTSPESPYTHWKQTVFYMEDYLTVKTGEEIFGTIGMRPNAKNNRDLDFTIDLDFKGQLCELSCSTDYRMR
mABHD4 FP = ABHD4 inhibitors, primary screen, biochemical, fluorescence polarization, mouse; (Lyso)-N-acylphosphatidylethanolamine lipase (Mus musculus), Q8VD66; purified mABHD4, FP-Rh probe fluorescence polarization; inhibition, % at 8.92 µM; 370,000 compounds, 0.54% hits; AID 720543, 2013;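 active = inhibition exceeding the mean over every tested compound plus 3 SD, cut at about 30% in these data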;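 note: 0% = plate median of compound wells and 100% = S159A mutant with DMSO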
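Material: mouse ABHD4 enzyme, wild type; Benchmarks: S159A mutant high control, sample median low control; Buffer or medium: HEPES pH 7.0, NaCl, Pluronic buffer; Signal: fluorescence polarization; Read-out: percent inhibition of probe binding, normalized to plate controls; Timing: pre-incubation 45 min, probe exposure 60 min, at 25 °C; Dosing: 8.92 µM, single dose.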
Active calls of the source: *; nt = not tested or not shown.

SMILES | HTRA1 inh | TCR CD3 inh | SIAE primary | PRMT1 FP inh | mABHD4 FP
NC(=O)c1sc2nc(-c3ccccc3)c3c(c2c1N)CCCC3 | -9 | 0 | 3 | 25* | 6
Fc1ccc(C2CC(c3ccco3)=Nc3ccccc3S2)cc1 (stereo unspecified) | 6 | 9 | 4 | 71* | 2
O=C(O)Cn1c2c(c3ccccc31)CSc1ccc(Cl)cc1-2 | 4 | 9 | -7 | 78* | 7
COC(=O)c1ccc(NC(=O)c2ccc(NC(=O)c3ccco3)cc2)cc1 | -7 | 1 | -47 | 1 | -1
COC(=O)CNC(=O)C1Nc2ccccc2C2C=CCC12 (stereo unspecified) | 11 | -7 | 5 | 37* | 20
O=C(CSc1nnc(Cc2ccccc2)n1Cc1ccco1)NC1CCCC1 | -4 | -5 | -15 | 22* | -27
CCOC(=O)c1c(NC(=S)Nc2ccccc2)sc2c1CC(C)(C)SC2 | -81 | -5 | -20 | 1 | -10
COc1cccc(-c2nnc3n2N=C(c2ccc(Cl)cc2)CS3)c1 | nt | nt | 5 | 4 | 5
CN(C)CCSc1nc(O)c(-c2ccccc2)c(=O)n1-c1ccccc1 | 3 | -10 | 2 | 20 | 0
O=C1CC(SCc2nc3ccccc3[nH]2)C(=O)N1c1cccc(Cl)c1 (stereo unspecified) | -9 | -7 | -14 | 31* | -14
COc1cc(NCCCCC(C)N)c2nccc(C)c2c1 (stereo unspecified) | 15 | 4 | 9 | 3 | 19
CC(=O)Nc1cccc(C(=O)/C=C/c2ccco2)c1 | 0 | 0 | 6 | 21* | 1
COc1ccc(OC)c(CN2C(=O)CN(S(C)(=O)=O)CC2(C)c2nnnn2C2CCCC2)c1 (stereo unspecified) | nt | nt | -5 | 1 | 4
COC(=O)C1=C(C)N(C)C(=NCc2ccc(OC)cc2)NC1c1ccccc1 (stereo unspecified) | nt | -9 | 12 | -3 | -5
O=C(CSc1ccc(-c2ccco2)nn1)Nc1ccccc1 | -3 | 7 | 9 | 7 | 5
O=S1(=O)c2ccc(N3CCN(Cc4ccccc4F)CC3)cc2Oc2ccccc2CN1Cc1cn(Cc2ccccc2C(F)(F)F)nn1 | nt | nt | -1 | 4 | 3
Cc1ncc(CSc2nc3ccccc3[nH]2)c(N)n1 | 3 | -2 | -2 | 1 | 2
O=C(NC1CCCCN(Cc2cccc(Cl)c2)C1=O)c1ccc(Cl)cc1Cl (stereo unspecified) | nt | nt | -4 | 6 | -10
CCc1c(O)nc(SCC(=O)NC(C)(C)C)n(-c2ccccc2)c1=O | -3 | 8 | -1 | 24* | 0
O=C(NCc1ccco1)c1cccc2c1C(=O)c1ccc(/C=C/c3ccccc3)cc1S2(=O)=O | -37 | -2 | -4 | 29* | 6
O=C(NCc1ccco1)c1cccc2c1C(=O)c1ccc(N3CCCC3)cc1S2(=O)=O | -15 | 0 | -10 | 37* | -26
O=C(O)c1[nH]c2ccccc2c1C(c1cc(Cl)cc([N+](=O)[O-])c1O)c1c(C(=O)O)[nH]c2ccccc12 | 35 | 1 | 0 | 6 | 68*
Cc1cccc(C)c1NC(=O)CSCC(=O)O | 4 | 1 | -1 | 3 | 0
Cc1ccc(CCNc2ccc3ccccc3c2)cn1 | 1 | -1 | 0 | 23* | 5
Cc1ccnc(NC(=S)NC(=O)/C=C/c2ccco2)c1 | 11 | 1 | 4 | 23* | 8
SMILES | HTRA1 inh | TCR CD3 inh | SIAE primary | PRMT1 FP inh | mABHD4 FP
O=c1c2cc(C(F)(F)F)ccc2sn1-c1ccccc1 | 2 | 8 | 3 | 71* | 8
O=C(O)c1cccc(-c2ccc(/C=c3/sc4nc5ccccc5n4c3=O)o2)c1 | -5 | 15 | -14 | 24* | 15
O=C(CSc1n[nH]c(-c2ccncc2)n1)c1ccccc1 | 9 | -6 | -1 | 2 | 13
O=C(CCCc1c[nH]c2ccccc12)N1CCN(c2ccc(N3CCOCC3)nn2)CC1 | 9 | 6 | 19* | -4 | 5
O=[N+]([O-])c1ccc(-c2ccc(C=Nc3cccc4ccccc34)o2)cc1 | 0 | -1 | -1 | 22* | 14
C[C@H]1[C@H](c2ccccc2)OC(O)([C@H](Cc2ccccc2)NC(=O)OC(C)(C)C)CN1C (stereo partly specified) | nt | nt | 6 | 4 | 2
COc1ccc(C(=O)Nc2ccc(N3CCOCC3)cc2)cc1S(=O)(=O)N1CCCC1 | 3 | -1 | 3 | -5 | -2
O=C(O)CCC(=O)Nc1ccc(SSc2ccc(NC(=O)CCC(=O)O)cc2)cc1 | 5 | -5 | -5 | 92* | 4
CC(=O)N(c1ccccc1C)C1CCCC1 | 3 | 0 | -7 | 0 | 4
COc1cc(C2C3CN(C)CC=C3C(C#N)=C(N)C2(C#N)C#N)ccc1OC(C)C (stereo unspecified) | 5 | 5 | 4 | 8 | 4
O=[N+]([O-])c1cc(Cl)c(O)c2ncccc12 | 55* | 1 | 13 | -3 | 18
O=C(NCc1n[nH]c(=S)n1-c1ccc(Cl)c(Cl)c1)c1ccc(S(=O)(=O)N2CCCCC2)cc1 | -6 | -1 | 4 | 23* | 6
Nc1nnc(CC(=O)N/N=C/c2cc([N+](=O)[O-])cc(Br)c2O)s1 | 28 | 34* | 6 | 9 | 39*
O=C1C(SCCO)=C(SCCO)C(=O)c2ccccc21 | 22 | -7 | 8 | 98* | 25
Cc1nc2ccc(S(=O)(=O)NC(C(=O)N3CCCC3)C(C)C)cc2s1 (stereo unspecified) | 5 | 1 | 2 | 1 | 0
N#C/C(=C\c1ccc(O)c(O)c1)C(=O)N1CCCC1 | 10 | 8 | 11 | 6 | 22
CCOc1ccc(-n2c(SCC(=O)Nc3ccc4cn[nH]c4c3)nnc2-c2ccc(C(C)(C)C)cc2)cc1 | nt | nt | 1 | 2 | -13
COC(=O)[C@]12C[C@H](CC(=O)N3CCCCC3)C(=O)N(Cc3ccco3)C1=C[C@H](C(C)(C)C)O[C@@H]2C | nt | nt | -3 | -6 | 7
COCCCn1cnn2c(=O)c3ccccc3nc2c1=O | nt | -1 | -4 | -3 | 4
CSc1ccccc1NC(=O)CN(C)Cc1ccc(Br)cc1 | -20 | 2 | -1 | -2 | -16
CCCCNC(=O)C[C@H]1C[C@@]2(C(=O)OC)C(=C[C@H](C3CCCC3)O[C@@H]2C)N(CCC2=CCCCC2)C1=O | nt | nt | 3 | -1 | -3
Nc1ccc(N2CCOCC2)c2nonc12 | 19 | -6 | -6 | 40* | 13
CC(C)(C)OC(=O)NCCCc1ccc2c(c1)[C@]1(CCC[C@@H](OCc3ccccc3)[C@@H]1NC(=O)CCc1ccccc1)C(=O)N2Cc1ccccc1 | nt | nt | -7 | 3 | -10
N#CCNC1CC(=O)N(c2ccc(F)cc2)C1=O (stereo unspecified) | 2 | -3 | -4 | 22* | 0
O=C1CC(c2ccc(O)c(O)c2)Oc2cc(O)cc(O)c21 (stereo unspecified) | 27 | 11 | 8 | -4 | 23
